Laboratory results: ChEMBL document CHEMBL1149410, “Discovery of a potent phenolic N1-benzylidene-pyridinecarboxamidrazone selective against Gram-positive bacteria” (Bioorg Med Chem Lett, 2006)
≈ marks a conversion by molar mass, not a printed value. Calls of active or inactive are those of the source. The rule behind the calls is not given here.

What was measured:
Staphylococcus aureus [1] = assay: Antibacterial activity against 10 clinical isolate methicillin-resistant strains of Staphylococcus aureus; format: functional
In short: (§1)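 Agar dilution MIC on Mueller–Hinton agar. Bacteria were spotted with a multipoint inoculator and plates incubated at 37 °C for 18 h. MIC was taken as the lowest concentration inhibiting growth. The panels covered clinical MRSA isolates, methicillin-sensitive S. aureus, enterococci, Gram-negative bacteria and vancomycin-resistant enterococci.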

[2] = tested on: Mycolicibacterium fortuitum; assay: Antibacterial activity against Mycobacterium fortuitum; format: functional, organism-based
In short: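 The Mycobacterium fortuitum reference strain NCTC 10394 was screened for a zone of inhibition on Columbia agar supplemented with horse blood. Compounds were also screened at a single concentration in Middlebrook 7H9 broth with glycerol and ADC enrichment. The MIC was determined in broth when a zone or single-concentration activity was seen.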

PBMC [3] = assay: Toxicity towards human mononuclear leucocytes at 1 mM; format: cell-based; settings: 1000 µM
In short: (§2)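 Human mononuclear leucocytes were exposed to compound for 1 h, then held in compound-free medium for 18 h. Cell death was scored by trypan blue exclusion and reported as % leucocyte death. The test concentration was 1 mM, or 0.5 mM where solubility limited it.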

Enterococcus faecalis [4] = assay: Antibacterial activity against Enterococcus faecalis isolate 3; format: functional; in short: as §1
Enterococcus [5] = assay: Antibacterial activity against vancomycin-resistant Enterococcus 3005323; format: functional; in short: as §1
Staphylococcus aureus [6] = assay: Antibacterial activity against methicillin-sensitive Staphylococcus aureus NCTC 6571; format: functional; in short: as §1
Enterococcus faecalis [7] = assay: Antibacterial activity against Enterococcus faecalis isolate 4; format: functional
In short: (§3)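 Agar dilution MIC on Mueller–Hinton agar, with a multipoint inoculator spotting the organisms. The MIC was the lowest concentration that inhibited growth after 18 h at 37 °C.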

Enterococcus faecalis [8] = assay: Antibacterial activity against Enterococcus faecalis NCTC 5957; format: functional; in short: as §3
Enterobacter cloacae = assay: Antibacterial activity against Enterobacter cloacae NCTC 11582; format: functional; in short: as §1
Enterococcus faecalis [9] = assay: Antibacterial activity against Enterococcus faecalis isolate 1; format: functional; in short: as §3
Enterococcus [10] = assay: Antibacterial activity against vancomycin-resistant Enterococcus 3102095; format: functional; in short: as §1
[11] = tested on: Staphylococcus haemolyticus; assay: Antibacterial activity against clinical isolate of Staphylococcus haemolyticus; format: functional; in short: as §3
Enterococcus faecium [12] = assay: Antibacterial activity against Enterococcus faecium ACTCC 10541; format: functional; in short: as §3
Enterococcus [13] = assay: Antibacterial activity against vancomycin-resistant Enterococcus 3002043; format: functional; in short: as §1
Enterococcus [14] = assay: Antibacterial activity against vancomycin-resistant Enterococcus 3005353; format: functional; in short: as §1
[15] = tested on: Mycobacterium tuberculosis; assay: Antibacterial activity against Mycobacterium tuberculosis H37Rv at 6.25 ug/ml; format: functional
In short: (§4)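 Inhibition of M. tuberculosis H37Rv (ATCC 27294) growth was tested in BACTEC 12B medium. Percent inhibition was recorded at a fixed concentration, and MIC was also determined.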

Staphylococcus aureus [16] = assay: Antibacterial activity against methicillin-sensitive Staphylococcus aureus Cowan 1; format: functional; in short: as §1
[17] = tested on: Bordetella bronchiseptica; assay: Antibacterial activity against Bordetella bronchiseptica NCTC 8344; format: functional; in short: as §1
Enterococcus [18] = assay: Antibacterial activity against vancomycin-resistant Enterococcus 3001562; format: functional; in short: as §1
PBMC [19] = assay: Toxicity towards human mononuclear leucocytes at 0.5 mM; format: cell-based; settings: 500 µM; in short: as §2
[20] = tested on: Stenotrophomonas maltophilia; assay: Antibacterial activity against Stenotrophomonas maltophilia NCTC 10257; format: functional; in short: as §1
Staphylococcus aureus [21] = assay: Antibacterial activity against methicillin-sensitive Staphylococcus aureus NCTC 10788; format: functional; in short: as §1
Enterococcus faecalis [22] = assay: Antibacterial activity against Enterococcus faecalis isolate 2; format: functional; in short: as §1
Enterococcus faecalis [23] = assay: Antibacterial activity against Enterococcus faecalis isolate 5; format: functional; in short: as §3
Escherichia coli [24] = assay: Antibacterial activity against Escherichia coli W3110 R+; format: functional; in short: as §1
[25] = tested on: Mycobacterium tuberculosis; assay: Antibacterial activity against Mycobacterium tuberculosis H37Rv; format: functional; in short: as §4
Enterococcus [26] = assay: Antibacterial activity against vancomycin-resistant Enterococcus 3002066; format: functional; in short: as §1
Enterococcus [27] = assay: Antibacterial activity against vancomycin-resistant Enterococcus 3005426; format: functional; in short: as §1
Klebsiella pneumoniae = assay: Antibacterial activity against Klebsiella pneumoniae 327; format: functional; in short: as §1
Enterococcus faecium [28] = assay: Antibacterial activity against Enterococcus faecium NCTC 7171; format: functional; in short: as §3
Escherichia coli [29] = assay: Antibacterial activity against Escherichia coli W3110 R-; format: functional; in short: as §1
Pseudomonas aeruginosa = assay: Antibacterial activity against Pseudomonas aeruginosa NCTC 6749; format: functional; in short: as §1
Serratia marcescens = assay: Antibacterial activity against Serratia marcescens 4444; format: functional; in short: as §1

COc1cccc(/C=N/N=C(\N)c2ccncc2)c1O
MIC (Staphylococcus aureus [1]): inactive
Activity [2]: inactive

NNC(=O)c1ccncc1 [ISONIAZID]
Activity (PBMC [3]): 12.4%

CC(C)(C)c1cc(/C=N/N=C(\N)c2ccccn2)c(O)c(C(C)(C)C)c1
MIC (Staphylococcus aureus [1]): inactive
Activity [2]: inactive

N/C(=N\N=C\c1cc(O)c(O)cc1O)c1ccncc1
MIC (Staphylococcus aureus [1]): 20 µg/mL (≈ 73.5 µM)
Activity [2]: inactive

CC(C)(C)c1cc(/C=N/N=C(\N)c2cnccn2)c(O)c(C(C)(C)C)c1
MIC (Staphylococcus aureus [1]): inactive
Activity [2]: inactive

N/C(=N\N=C\c1cccc(O)c1O)c1ccncc1
MIC (Staphylococcus aureus [1]): inactive
Activity [2]: inactive

N/C(=N\N=C\c1cc(Br)cc([N+](=O)[O-])c1O)c1ccncc1
MIC (Staphylococcus aureus [1]): inactive
Activity [2]: inactive

N/C(=N\N=C\c1ccc(O)c(O)c1)c1ccncc1
MIC (Staphylococcus aureus [1]): inactive
Activity [2]: inactive

CC(C)(C)c1cc(C=O)c(O)c(C(C)(C)C)c1
Activity (PBMC [3]): 32.7%

CC(C)(C)c1cc(/C=N/N=C(\N)c2cccnc2)c(O)c(C(C)(C)C)c1
MIC (Staphylococcus aureus [1]): inactive
Activity [2]: inactive

N/C(=N\N=C\c1cc(I)cc(I)c1O)c1ccncc1
MIC (Staphylococcus aureus [1]): 10 µg/mL (≈ 20.3 µM)

CC(C)(C)c1cc(/C=N/N=C(\N)c2ccncc2)c(O)c(C(C)(C)C)c1
MIC (Enterococcus faecalis [4]): 4 µg/mL (≈ 11.3 µM)
MIC (Enterococcus [5]): 2 µg/mL (≈ 5.67 µM)
MIC (Staphylococcus aureus [6]): 2 µg/mL (≈ 5.67 µM)
MIC (Enterococcus faecalis [7]): 2 µg/mL (≈ 5.67 µM)
MIC (Enterococcus faecalis [8]): 2 µg/mL (≈ 5.67 µM)
MIC (Enterobacter cloacae): inactive
MIC (Staphylococcus aureus [1]): 2 µg/mL (≈ 5.67 µM)
MIC (Enterococcus faecalis [9]): 2 µg/mL (≈ 5.67 µM)
MIC (Enterococcus [10]): 2 µg/mL (≈ 5.67 µM)
Activity [2]: inactive
MIC [11]: 2 µg/mL (≈ 5.67 µM)
MIC (Enterococcus faecium [12]): 2 µg/mL (≈ 5.67 µM)
MIC (Enterococcus [13]): 2 µg/mL (≈ 5.67 µM)
MIC (Enterococcus [14]): 2 µg/mL (≈ 5.67 µM)
inhibition at 6.25 µg/mL [15]: 100%
MIC (Staphylococcus aureus [16]): 2 µg/mL (≈ 5.67 µM)
MIC [17]: inactive
MIC (Enterococcus [18]): 2 µg/mL (≈ 5.67 µM)
Activity (PBMC [19]): 100%
MIC [20]: inactive
MIC (Staphylococcus aureus [21]): 2 µg/mL (≈ 5.67 µM)
MIC (Enterococcus faecalis [22]): 2 µg/mL (≈ 5.67 µM)
MIC (Enterococcus faecalis [23]): 2 µg/mL (≈ 5.67 µM)
MIC (Escherichia coli [24]): inactive
MIC [25]: 6.25 µg/mL (≈ 17.7 µM)
MIC (Enterococcus [26]): 2 µg/mL (≈ 5.67 µM)
MIC (Enterococcus [27]): 2 µg/mL (≈ 5.67 µM)
MIC (Klebsiella pneumoniae): inactive
MIC (Enterococcus faecium [28]): 2 µg/mL (≈ 5.67 µM)
MIC (Escherichia coli [29]): inactive
MIC (Pseudomonas aeruginosa): inactive
MIC (Serratia marcescens): inactive

N/N=C(/N)c1ccncc1
Activity (PBMC [3]): 13.8%

COc1c(/C=N/N=C(\N)c2ccncc2)cc(C(C)(C)C)cc1C(C)(C)C
MIC (Staphylococcus aureus [1]): inactive

Cc1cc(C)c(O)c(/C=N/N=C(\N)c2ccncc2)c1
MIC (Staphylococcus aureus [1]): inactive

CC(C)(C)c1cc(/C=N/N=C(\N)c2ccc3ccccc3n2)c(O)c(C(C)(C)C)c1
MIC (Staphylococcus aureus [1]): inactive
Activity [2]: inactive

N/C(=N\N=C\c1cc([N+](=O)[O-])ccc1O)c1ccncc1
MIC (Staphylococcus aureus [1]): 20 µg/mL (≈ 70.1 µM)
Activity [2]: inactive

CC(=O)Oc1c(/C=N/N=C(\N)c2ccncc2)cc(C(C)(C)C)cc1C(C)(C)C
MIC (Staphylococcus aureus [1]): 4 µg/mL (≈ 10.1 µM)
Activity [2]: inactive

CC(C)(C)c1cc(/C=N/N=C(\N)c2ccncc2)cc(C(C)(C)C)c1O
MIC (Staphylococcus aureus [6]): > 256 µg/mL
MIC (Enterococcus faecalis [8]): inactive
MIC (Enterobacter cloacae): inactive
MIC (Staphylococcus aureus [1]): > 256 µg/mL
MIC (Enterococcus faecalis [9]): inactive
Activity [2]: inactive
MIC [11]: inactive
MIC (Enterococcus faecium [12]): inactive
inhibition at 6.25 µg/mL [15]: 75%
MIC (Staphylococcus aureus [16]): inactive
MIC [17]: inactive
MIC [20]: inactive
MIC (Staphylococcus aureus [21]): inactive
MIC (Escherichia coli [24]): inactive
MIC (Klebsiella pneumoniae): inactive
MIC (Enterococcus faecium [28]): inactive
MIC (Escherichia coli [29]): inactive
MIC (Pseudomonas aeruginosa): inactive
MIC (Serratia marcescens): inactive

COc1ccc(/C=N/N=C(\N)c2ccncc2)c(O)c1
MIC (Staphylococcus aureus [1]): inactive
Activity [2]: inactive

N/C(=N\N=C\c1ccc(O)c(O)c1O)c1ccncc1
MIC (Staphylococcus aureus [1]): 30 µg/mL (≈ 110 µM)
Activity [2]: inactive

N/C(=N\N=C\c1cc([N+](=O)[O-])cc(Br)c1O)c1ccncc1
MIC (Staphylococcus aureus [1]): inactive

CN[C@H](CC(C)C)C(=O)N[C@H]1C(=O)N[C@@H](CC(N)=O)C(=O)N[C@H]2C(=O)N[C@H]3C(=O)N[C@H](C(=O)N[C@H](C(=O)O)c4cc(O)cc(O)c4-c4cc3ccc4O)[C@H](O)c3ccc(c(Cl)c3)Oc3cc2cc(c3O[C@@H]2O[C@H](CO)[C@@H](O)[C@H](O)[C@H]2O[C@H]2C[C@](C)(N)[C@H](O)[C@H](C)O2)Oc2ccc(cc2Cl)[C@H]1O [VANCOMYCIN]
MIC (Enterococcus faecalis [4]): 0.25 µg/mL (≈ 0.173 µM)
MIC (Enterococcus [5]): > 16 µg/mL
MIC (Staphylococcus aureus [6]): 0.12 µg/mL (≈ 0.0828 µM)
MIC (Enterococcus faecalis [7]): 16 µg/mL (≈ 11 µM)
MIC (Enterococcus faecalis [8]): 0.25 µg/mL (≈ 0.173 µM)
MIC (Enterobacter cloacae): > 16 µg/mL
MIC (Staphylococcus aureus [1]): 0.05 µg/mL (≈ 0.0345 µM)
MIC (Enterococcus faecalis [9]): 0.12 µg/mL (≈ 0.0828 µM)
MIC (Enterococcus [10]): > 16 µg/mL
MIC [11]: 8 µg/mL (≈ 5.52 µM)
MIC (Enterococcus faecium [12]): 0.12 µg/mL (≈ 0.0828 µM)
MIC (Enterococcus [13]): 4 µg/mL (≈ 2.76 µM)
MIC (Enterococcus [14]): > 16 µg/mL
MIC (Staphylococcus aureus [16]): 0.12 µg/mL (≈ 0.0828 µM)
MIC [17]: > 16 µg/mL
MIC (Enterococcus [18]): 4 µg/mL (≈ 2.76 µM)
MIC [20]: > 16 µg/mL
MIC (Staphylococcus aureus [21]): 0.25 µg/mL (≈ 0.173 µM)
MIC (Enterococcus faecalis [22]): 0.25 µg/mL (≈ 0.173 µM)
MIC (Enterococcus faecalis [23]): 2 µg/mL (≈ 1.38 µM)
MIC (Escherichia coli [24]): > 16 µg/mL
MIC (Enterococcus [26]): 4 µg/mL (≈ 2.76 µM)
MIC (Enterococcus [27]): 4 µg/mL (≈ 2.76 µM)
MIC (Klebsiella pneumoniae): > 16 µg/mL
MIC (Enterococcus faecium [28]): 0.12 µg/mL (≈ 0.0828 µM)
MIC (Escherichia coli [29]): > 16 µg/mL
MIC (Pseudomonas aeruginosa): > 16 µg/mL
MIC (Serratia marcescens): > 16 µg/mL

N/C(=N\N=C\c1c(O)cc(O)cc1O)c1ccncc1
MIC (Staphylococcus aureus [1]): inactive
Activity [2]: inactive

N/C(=N\N=C\c1ccccc1O)c1ccncc1
Activity (PBMC [3]): 11.7%
MIC (Staphylococcus aureus [1]): inactive

COc1cc([N+](=O)[O-])cc(/C=N/N=C(\N)c2ccncc2)c1O
MIC (Staphylococcus aureus [1]): inactive
Activity [2]: inactive
